Results as given in ChEMBL document CHEMBL4177580, “New 5-HT1A, 5HT2A and 5HT2C receptor ligands containing a picolinic nucleus: Synthesis, in vitro and in vivo pharmacological evaluation” (Bioorg Med Chem, 2017).
Active and inactive are the calls of the source. The rule behind the calls is not given here.

Tests used:
[1] = biological target: T1, 5-hydroxytryptamine receptor 1A (Rattus norvegicus, UniProt P19327); assay: Displacement of [3H]-8-OH-DPAT from serotonin 5-HT1A receptor in Sprague-Dawley rat brain cortex homogenates incubated for 30 mins by liquid scintillation spectrometry
T1 sequence (P19327 whole entry): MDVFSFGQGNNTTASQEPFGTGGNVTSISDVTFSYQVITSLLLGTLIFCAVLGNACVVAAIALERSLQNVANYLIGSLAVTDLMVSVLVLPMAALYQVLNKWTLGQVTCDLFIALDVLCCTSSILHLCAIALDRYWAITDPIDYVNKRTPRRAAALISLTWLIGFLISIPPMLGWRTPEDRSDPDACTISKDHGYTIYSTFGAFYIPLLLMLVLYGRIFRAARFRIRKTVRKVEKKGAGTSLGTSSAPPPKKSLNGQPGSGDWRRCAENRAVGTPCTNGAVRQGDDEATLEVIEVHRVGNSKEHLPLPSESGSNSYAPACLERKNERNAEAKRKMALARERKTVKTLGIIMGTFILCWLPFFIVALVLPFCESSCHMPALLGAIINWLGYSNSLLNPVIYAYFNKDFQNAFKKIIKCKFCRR

[2] = biological target: 5-hydroxytryptamine receptor 2A (Rattus norvegicus, UniProt P14842); assay: Displacement of [3H]ketanserin from serotonin 5-HT2A receptor in Sprague-Dawley rat brain cortex homogenates incubated for 15 mins by liquid scintillation spectrometry
[3] = biological target: T2, 5-hydroxytryptamine receptor 2C (Rattus norvegicus, UniProt P08909); assay: Displacement of [3H]mesulergine from serotonin 5-HT2C receptor in Sprague-Dawley rat brain cortex homogenates incubated for 15 mins by liquid scintillation spectrometry
T2 sequence (P08909 whole entry): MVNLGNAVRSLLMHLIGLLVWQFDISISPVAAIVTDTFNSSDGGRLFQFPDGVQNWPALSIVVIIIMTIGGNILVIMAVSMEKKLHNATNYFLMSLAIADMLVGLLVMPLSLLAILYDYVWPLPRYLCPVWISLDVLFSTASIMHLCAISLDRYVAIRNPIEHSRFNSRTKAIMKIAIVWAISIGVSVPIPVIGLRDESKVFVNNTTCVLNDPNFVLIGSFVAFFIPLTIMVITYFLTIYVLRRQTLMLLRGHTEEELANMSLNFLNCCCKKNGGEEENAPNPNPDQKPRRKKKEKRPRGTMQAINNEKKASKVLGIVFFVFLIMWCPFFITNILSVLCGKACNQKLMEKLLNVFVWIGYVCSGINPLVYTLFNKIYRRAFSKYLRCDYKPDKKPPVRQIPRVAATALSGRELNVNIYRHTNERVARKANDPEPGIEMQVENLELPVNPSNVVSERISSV

D(2) dopamine receptor = D(2) dopamine receptor (Homo sapiens, UniProt P14416); assay: Displacement of [3H]methyl-spiperone from human recombinant dopamine D2 receptor expressed in HEK293 cells; assay type: cell-based
Mus musculus [4] = assay: Toxicity in Swiss albino mouse assessed as reduction in spontaneous locomotor activity at 60 mg/kg, ip dosed 60 mins before test and measured after 6 mins; assay type: organism-based; conditions: in vivo, 0.1 h
Procedure, shortened: (§1)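 Spontaneous locomotion: mice dosed i.p. 60 min before being placed individually in an actometer for 30 min. Distance travelled read at 6 and 30 min. Cages cleaned with 70% ethanol between animals. One-way ANOVA with Dunnett's; mean ± SEM of one experiment.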

Mus musculus [5] = assay: Toxicity in Swiss albino mouse assessed as reduction in spontaneous locomotor activity at 60 mg/kg, ip dosed 60 mins before test and measured after 30 mins; assay type: organism-based; conditions: in vivo, 0.5 h; procedure, shortened: as §1
Mus musculus [6] = assay: Induction of hypothermia in Swiss albino mouse assessed as reduction in body temperature at 30 mg/kg, ip measured after 30 mins post dose; assay type: functional, organism-based
Procedure, shortened: (§2)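 Normothermic male Swiss mice; rectal thermistor readings over 180 min. Baseline is the mean of readings 60 and 30 min before dosing; readings at 30, 60, 90, 120 min post-injection; Δt = tf − ti. Test compounds i.p. (DMSO/methylcellulose); 8-OH-DPAT (5 mg/kg) and WAY 100635 (0.1 mg/kg) s.c. in water. Two-way ANOVA, Bonferroni.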

Mus musculus [7] = assay: Induction of hypothermia in Swiss albino mouse assessed as reduction in body temperature at 30 mg/kg, ip measured after 60 mins post dose; assay type: functional, organism-based; procedure, shortened: as §2
Mus musculus [8] = assay: Antidepressant-like activity in Swiss albino mouse assessed as reduction in immobility time at 7.5 mg/kg, ip dosed 1 hr before test by forced swimming test; assay type: functional, organism-based
Procedure, shortened: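 Male Swiss albino mice (18–24 g), compound i.p. in 0.1% DMSO/0.5% methylcellulose 1 h pre-test. Porsolt swim: cylinder 25 cm high, 10 cm diameter, 10 cm water at 23–25°C, 6 min session; immobility scored over last 4 min. Blind observer; one-way ANOVA with Dunnett's; mean ± SEM.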

Mus musculus [9] = assay: Toxicity in Swiss albino mouse assessed as reduction in spontaneous locomotor activity at 7.5 mg/kg, ip dosed 60 mins before test; assay type: organism-based; conditions: in vivo, 1 h; procedure, shortened: as §1
Rattus norvegicus = assay: In-vivo 5-HT1A receptor agonist activity in Wistar rat assessed as induction of lower lip retraction by measuring lower lip retraction score at 30 mg/kg, ip dosed 15 mins before test (reference value: 0.0 +/- 0.0)

D(2) dopamine receptor, sequence (P14416 whole entry): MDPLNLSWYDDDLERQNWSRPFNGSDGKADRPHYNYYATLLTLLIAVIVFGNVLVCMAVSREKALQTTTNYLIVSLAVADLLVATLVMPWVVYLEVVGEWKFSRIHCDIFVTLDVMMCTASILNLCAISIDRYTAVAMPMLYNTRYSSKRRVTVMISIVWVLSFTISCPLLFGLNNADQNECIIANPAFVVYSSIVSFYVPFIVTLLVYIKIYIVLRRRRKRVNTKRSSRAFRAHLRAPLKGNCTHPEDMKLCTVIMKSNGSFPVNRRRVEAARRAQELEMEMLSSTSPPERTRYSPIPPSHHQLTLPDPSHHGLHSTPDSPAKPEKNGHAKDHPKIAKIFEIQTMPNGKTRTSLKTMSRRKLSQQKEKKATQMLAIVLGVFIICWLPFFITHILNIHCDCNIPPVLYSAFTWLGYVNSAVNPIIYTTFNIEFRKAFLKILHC
5-hydroxytryptamine receptor 2A, sequence (P14842 whole entry): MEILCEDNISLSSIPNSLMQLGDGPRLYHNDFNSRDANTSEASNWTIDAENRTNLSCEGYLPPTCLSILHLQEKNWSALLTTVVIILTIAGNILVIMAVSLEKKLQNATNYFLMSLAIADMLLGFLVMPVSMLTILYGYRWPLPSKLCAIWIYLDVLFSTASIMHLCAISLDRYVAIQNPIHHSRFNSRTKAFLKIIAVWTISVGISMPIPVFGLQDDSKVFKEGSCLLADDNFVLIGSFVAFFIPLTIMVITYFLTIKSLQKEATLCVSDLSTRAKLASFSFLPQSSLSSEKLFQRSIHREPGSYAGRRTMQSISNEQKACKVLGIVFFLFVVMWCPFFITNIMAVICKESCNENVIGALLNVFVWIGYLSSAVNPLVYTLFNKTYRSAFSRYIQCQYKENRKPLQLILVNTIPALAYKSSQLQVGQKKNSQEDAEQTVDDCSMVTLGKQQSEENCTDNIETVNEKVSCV

Ki [1]: 0.183 nM
Ki [2]: 74.1 nM
Ki [3]: > 10000 nM
Ki (D(2) dopamine receptor): 250 nM
Structure (SMILES): O=C(NCCN1CCN(c2ccc(Cl)c(Cl)c2)CC1)c1ccccn1
Activity (Mus musculus [4]): Toxic
Activity (Mus musculus [5]): Toxic
Activity (Mus musculus [6]): Active
Activity (Mus musculus [7]): Active
Activity (Mus musculus [8]): Active
Activity (Mus musculus [9]): Non-Toxic
Activity_index (Rattus norvegicus): 0.1429
